# Measurements taken from ChEMBL document CHEMBL1151177, “Antiviral flavonoids from the seeds of Aesculus chinensis” (J Nat Prod, 2004).
# Assays:
# Influenza A virus = test: Antiviral activity against influenza virus type A H1N1 in MDCK cells assessed as inhibition of virus-induced cytopathic effect; format: functional, organism-based
# Procedure, shortened: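 Two-fold serial dilutions were applied to cell monolayers, starting at the maximal noncytotoxic concentration. An equal volume of virus at 100 TCID50/mL was added, with an untreated infected control. Plates were held at 37 °C, humidified, for 2–5 days. CPE was scored 0–4 and expressed as percent of virus control. IC50 (µg/mL), the concentration halving CPE, was read from graphic plots.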
# [1] = Selectivity index, ratio of CC50 for MDCK cells to IC50 for influenza virus type A H1N1; format: functional
# Procedure, shortened: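 SI was computed as CC50/IC50. CC50 came from microscopic morphology scoring (0–4) of monolayers after 2–5 days at 37 °C. IC50 came from CPE scoring of cells infected at 100 TCID50/mL and treated with two-fold dilutions for 2–5 days at 37 °C. Both values were read from graphic plots.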
SMILES,CC50 (Influenza A virus) [µg/mL],IC50 (Influenza A virus) [µg/mL],Ratio CC50/IC50 [1]
NC(=O)c1ncn([C@@H]2O[C@H](CO)[C@@H](O)[C@H]2O)n1 [RIBAVIRIN],> 125,62.5,–
C[C@@H]1O[C@@H](Oc2c(-c3ccc(O)cc3)oc3cc(O)cc(O)c3c2=O)[C@H](O)[C@H](O)[C@H]1O[C@@H]1O[C@H](CO)[C@@H](O)[C@H](O)[C@H]1O,375,> 500,<0.8
O=c1c(O[C@@H]2O[C@H](CO)[C@H](O)[C@H](O)[C@H]2O)c(-c2ccc(O)cc2)oc2cc(O)cc(O)c12 [TRIFOLIN],215,> 300,<0.7
O=c1c(O[C@@H]2O[C@H](CO)[C@@H](O)[C@H](O)[C@H]2O)c(-c2ccc(O)cc2)oc2cc(O)cc(O)c12 [ASTRAGALIN],392,24.5,16
O=c1c(O[C@@H]2O[C@H](CO)[C@@H](O)[C@H](O)[C@H]2O[C@@H]2OC[C@@H](O)[C@H](O)[C@H]2O)c(-c2ccc(O)c(O[C@@H]3O[C@H](CO)[C@@H](O)[C@H](O)[C@H]3O)c2)oc2cc(O)cc(O)c12,> 322,> 500,–
C[C@@H]1O[C@@H](OC[C@H]2O[C@@H](Oc3c(-c4ccc(O)c(O[C@@H]5O[C@H](CO)[C@@H](O)[C@H](O)[C@H]5O)c4)oc4cc(O)cc(O)c4c3=O)[C@H](O[C@@H]3OC[C@@H](O)[C@H](O)[C@H]3O)[C@@H](O)[C@@H]2O)[C@H](O)[C@H](O)[C@H]1O [AESCUFLAVOSIDE],108,> 100,<1.1
O=c1c(O[C@@H]2O[C@H](CO[C@@H]3O[C@H](CO)[C@@H](O)[C@H](O)[C@H]3O)[C@@H](O)[C@H](O)[C@H]2O[C@@H]2OC[C@@H](O)[C@H](O)[C@H]2O)c(-c2ccc(O)cc2)oc2cc(O)cc(O)c12,107,> 100,<1.1
O=c1c(O[C@@H]2O[C@H](CO)[C@@H](O)[C@H](O)[C@H]2O[C@@H]2OC[C@@H](O)[C@H](O)[C@H]2O)c(-c2ccc(O)c(O)c2)oc2cc(O)cc(O)c12,198,> 200,<1
O=c1c(O[C@@H]2O[C@H](CO)[C@@H](O)[C@H](O)[C@H]2O[C@@H]2OC[C@@H](O)[C@H](O)[C@H]2O)c(-c2ccc(O)cc2)oc2cc(O)cc(O)c12,46.9,> 100,<0.5
COc1ccc(-c2oc3cc(O)cc(O)c3c(=O)c2O[C@@H]2O[C@H](CO)[C@@H](O)[C@H](O)[C@H]2O[C@@H]2OC[C@@H](O)[C@H](O)[C@H]2O)cc1O[C@@H]1O[C@H](CO)[C@@H](O)[C@H](O)[C@H]1O [AESCUFLAVOSIDE A],322,> 500,<0.6
O=c1c(O[C@@H]2O[C@H](CO)[C@@H](O)[C@H](O)[C@H]2O)c(-c2ccc(O)c(O)c2)oc2cc(O)cc(O)c12 [ISOQUERCETIN],> 400,> 500,–
